# Compound activity deposited in PubChem by several laboratories.
# The list is not random: actives were taken first. Their share in the collection is about 1.8%.
# Cneo AK release: Cryptococcus neoformans lysis via adenylate kinase release | lysis activity, % at 15 µM | AID 651654 | 360,000 compounds, 0.2% hits | C. neoformans lysis, adenylate kinase release luminescence, 4 h; normalised: neutral wells 0, clomiphene wells 100;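 active = mean lysis activity across replicates of at least 80%, whatever share of replicates individually reach that level; inactive = mean lysis activity below 80%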
#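 Test system: log-phase Cryptococcus neoformans yeast cells; Quantity: yeast cell density of 5 × 10^6 cells/mL; Buffer or medium: YPD; Doses: single compound concentration per well; Timing: 4 h at 37 °C static, read 1 h later; Measured by: AK luminescence; Read-out basis: lysis from increased AK signal; Control set: Clomiphene as positive control.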
# SKN-1 block: blocks SKN-1 activity in C. elegans. inhibition, % at 21.8 µM. 360,000 compounds, 0.49% hits. C. elegans VP596 Pgst-4::GFP/RFP ratio, acrylamide-induced, 24 h;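 active = interference check ratio from 0.5 to 1.5 plus GFP to RFP signal ratio inhibition reaching or exceeding a fixed threshold, cut at about 30% in these data, passing the limit was not always enough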
# MT1-MMP act inh: MT1-MMP (human) activation inhibition. HT1080 RFP-PRO-GFP cells, GFP/RFP ratio fluorescence, overnight; percent of plate control window, DMSO zero. GFP/RFP ratio change, % at 20 µM. 360,000 compounds, 0.061% hits;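 active = GFP/RFP ratio change of at least 30% with cell ATP level not reduced by more than half and red fluorescence within 50% of control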
#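 Assay system: HT1080 cells carrying an RFP-PRO-GFP reporter | Dosing: Single dose of 20 µM compound, 1% DMSO final | Incubation: Cells overnight before dosing, compound overnight, 37 °C, 5% CO2 | Evaluation: GFP/RFP fluorescence ratio | Control set: DMSO and RFP-L50D-GFP cell wells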
# Ecoli rRNA inh: inhibitors of bacterial rRNA selective over humanized ribosomes. 350,000 compounds, 1.6% hits. E. coli WT GFP vs humanized-ribosome RFP mutants, fluorescence, 24 h; hits give low values; DMSO median 0, no signal -100. GFP signal change (wild-type ribosome), % (no concentration beside the values);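 active = significant combined selectivity score with lowered wild-type GFP, culture density cut under 30%, mutant RFP and density less affected; inactive = any of these conditions unmet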
# DAGLB inh: blocks human DAGLB lipase activity | Q8NCG7 | HEK293T DAGLB membrane lysate, EnzChek fluorogenic substrate | inhibition, % at 5.17 µM | AID 504411 | 340,000 compounds, 0.059% hits; in the data active = inhibition above about 34%
# Target sequence (Q8NCG7 whole entry, looked up): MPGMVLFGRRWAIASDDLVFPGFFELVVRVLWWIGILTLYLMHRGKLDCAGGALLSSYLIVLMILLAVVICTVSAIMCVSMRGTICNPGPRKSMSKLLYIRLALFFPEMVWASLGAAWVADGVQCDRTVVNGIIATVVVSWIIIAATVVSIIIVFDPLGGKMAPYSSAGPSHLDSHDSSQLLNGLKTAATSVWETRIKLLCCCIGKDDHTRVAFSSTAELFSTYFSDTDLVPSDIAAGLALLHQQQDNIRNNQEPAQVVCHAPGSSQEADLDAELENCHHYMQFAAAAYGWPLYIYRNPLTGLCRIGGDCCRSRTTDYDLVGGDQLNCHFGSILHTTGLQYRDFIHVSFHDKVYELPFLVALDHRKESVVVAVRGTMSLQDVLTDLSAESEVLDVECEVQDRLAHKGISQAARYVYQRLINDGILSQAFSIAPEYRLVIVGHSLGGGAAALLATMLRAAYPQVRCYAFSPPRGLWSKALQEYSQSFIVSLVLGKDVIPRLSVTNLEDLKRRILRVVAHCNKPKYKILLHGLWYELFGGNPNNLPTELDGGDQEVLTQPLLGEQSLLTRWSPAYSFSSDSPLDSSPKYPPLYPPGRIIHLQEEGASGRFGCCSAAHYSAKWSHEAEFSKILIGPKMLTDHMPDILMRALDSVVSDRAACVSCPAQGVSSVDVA
# iPSC survival up: hiPSC single-cell survival enhancement | survival enhancement, % at 20 µM | ATPlite luminescence; 100% = ROCK inhibitor wells, 0% = DMSO | 360,000 compounds, 0.044% hits; in the data active = survival enhancement above about 18%;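 also: cells exposed to compounds for 16 hours before the ATP read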
# Numbers stand for hits; 0 = inactive; - = no result shown; ! = a repeat was not active.
SMILES,Cneo AK release,SKN-1 block,MT1-MMP act inh,Ecoli rRNA inh,DAGLB inh,iPSC survival up
CC(C)NC(=O)N1[C@@H](CO)[C@@H]2c3ccccc3N(C(=O)Nc3cccc(Cl)c3)C[C@@H]21,0,-,-,0,-,-
O=C(Nc1ccncc1)c1cc(S(=O)(=O)N2CCCCC2)ccc1Cl,0,0,0,0,0,0
O=C(N[C@H]1C=C[C@H](CC(=O)N2CCc3ccccc3C2)O[C@H]1CO)C1CCOCC1,-,-,-,0,-,-
COc1ccc2c3c([nH]c2c1)[C@H](CO)N(C(C)=O)CC31CN(C(=O)Nc2c(C)noc2C)C1,-,-,-,0,-,-
Cn1c(=O)oc2cc(S(=O)(=O)CCC(=O)N3CCN(c4ccccc4F)CC3)ccc21,0,0,-,0,0,0
COc1ccc2c3c(n(C)c2c1)[C@@H](CO)N(Cc1nccs1)CC31CCN(C(=O)CC2CC2)CC1,-,-,-,0,-,-
COC(=O)c1ccccc1NC(=O)N1CCN(c2ccc(OC)cc2)CC1,-,0,0,0,0,0
O=C(C[C@@H]1C[C@@H]2c3cc(NC(=O)Cc4ccncc4)ccc3O[C@@H]2[C@H](CO)O1)NCC1CC1,0,-,-,0,-,-
COc1ccccc1C1NC(=O)NC(C)=C1C(=O)OCc1ccccc1 (stereo not drawn),0,0,0,-23,0,0
CC(=O)C1=C(c2ccccc2)OC(N)=C(C#N)C1c1ccccc1F (stereo not drawn),-,0,0,-46.6,0,0
Cc1ccc(N(CC(O)Cn2nc(C)cc2C)S(=O)(=O)c2ccc3ccccc3c2)cc1 (stereo not drawn),-,0,0,-31,0,0
O=C(Nc1ccccc1)N1CCCCN2[C@H](CO)[C@@H](c3ccc(Br)cc3)[C@@H]2C1,0,-,-,0,-,-
CO[C@@H]1CN(C)C(=O)c2ccc(NC(=O)NC(C)C)cc2OC[C@@H](C)N(Cc2cncnc2)C[C@H]1C,-,-,-,0,-,-
Cc1ccccc1OCCNC(=O)c1ccccc1Sc1ccccc1C#N,0,0,0,-,0,0
O=C(Nc1ccc(-c2nc3ncccc3o2)cc1)c1ccc(Br)o1,0,38,0,-,0,0
CC(=O)O[C@H]1[C@@H](O)[C@H](O)[C@H](Oc2c(O)c(C)c3c4c2[C@@H](C)CC[C@@H]4[C@@H](C)C[C@@H]3C=C(C)C)O[C@H]1C,0,40,0,-,-,0
C[C@H](CO)N1C[C@H](C)[C@H](CN(C)Cc2ccc(C(F)(F)F)cc2)OCc2cn(nn2)CCCC1=O,-,-,-,0,-,-
CSc1nc(C)c(CCOCc2ccc(F)cc2)c(=O)[nH]1,-,0,0,-22,-,0
Cc1cc(C)c2cc(C#N)c(N3CCCC3)nc2c1,0,48,0,-,0,0
Clc1ccc(-c2nnc(-c3ccccc3)o2)c(Cl)c1,0,69,0,-,0,0
C[C@H](CO)N1C[C@H](C)[C@@H](CN(C)S(=O)(=O)c2cccs2)OCCCC[C@H](C)Oc2ccc(NC(=O)c3ccncc3)cc2C1=O,0,-,-,0,-,-
C[C@H](CO)N1C[C@H](C)[C@H](CN(C)C(=O)Nc2ccc(C(F)(F)F)cc2)OCc2cnnn2CCCC1=O,0,0,0,-11!,0,0
Nc1ccc(S(=O)(=O)Nc2nccs2)cc1N=Nc1ccccc1[N+](=O)[O-],-,0,0,-20,0,0
CCOC(=O)c1cc(=O)[nH]c2ccccc12,-,0,0,0,0,0
C[C@H](NC(=O)C[C@@H]1CC[C@H](NC(=O)Cc2ccccn2)[C@H](CO)O1)c1ccccc1,0,-,-,0,-,-
SMILES,Cneo AK release,SKN-1 block,MT1-MMP act inh,Ecoli rRNA inh,DAGLB inh,iPSC survival up
Cn1cc(CNCc2cn(C)nc2-c2ccc(C3CCCCC3)cc2)cn1,-,0,0,-20.3,0,0
CC(C)CC#Cc1ccc([C@H]2[C@H](CO)N3C(=O)CN(C(=O)Cc4ccccc4)C[C@@H]23)cc1,-,-,-,0,-,-
CC1CCCN(c2ccc3nc4ccccc4c(=O)n3n2)C1 (stereo not drawn),-,0,0,-18.4,0,0
O=C(NCCc1ccc(Cl)cc1Cl)c1ccc2nc[nH]c2c1,0,0,0,0,0,0
COc1ccc(CN2C(=O)NC3(CCOc4ccccc43)C2=O)cc1F (stereo not drawn),-,0,0,-,0,0
Cc1ccc(-c2ccc3c(c2)O[C@H](CN(C)Cc2ccccn2)[C@@H](C)CN([C@@H](C)CO)S3(=O)=O)cc1,0,-,-,0,-,-
CCOC(=O)Nc1sc(C)c(C)c1C(=O)OCC,-,0,0,-20,0,0
C[C@H]1CN([C@@H](C)CO)C(=O)c2cc(Br)cnc2O[C@@H]1CN(C)C(=O)Nc1ccc(C(F)(F)F)cc1,0,0,0,-12!,0,0
O=C(C[C@@H]1CC[C@H](NC(=O)Cc2ccccn2)[C@H](CO)O1)NCCc1ccccc1,81,-,-,0,-,-
CCC(=O)N(C)C[C@@H]1Oc2cc(-c3ccc(OC)cc3)ccc2S(=O)(=O)N([C@H](C)CO)C[C@@H]1C,0,-,-,0,-,-
CC(c1ccccc1)N1C(=O)c2cccnc2C1=O (stereo not drawn),0,39,0,0,0,0
CC(C)C(CCNCc1ccccn1)c1ccc(Cl)cc1 (stereo not drawn),0,38,0,0,0,0
COc1cccc(C2CC(c3ccc(Br)cc3)=NN2C(=O)c2ccncc2)c1OC (stereo not drawn),-,0,0,-35,0,0
CCOC(=O)C1CCN(C(=O)C2CCN(S(=O)(=O)c3ccc4c(c3)CC(C)N4C(C)=O)CC2)CC1 (stereo not drawn),0,0,0,0,0,0
Cc1noc(C)c1S(=O)(=O)Nc1ccc2c(c1)C(=O)N([C@@H](C)CO)C[C@@H](C)[C@@H](CN(C)C(=O)Nc1ccc(C(F)(F)F)cc1)O2,0,-,-,0,-,-
O=C(Nc1ccc2oc(-c3cccnc3)nc2c1)c1ccco1,-,0,0,-,0,0
Fc1ccc(-c2nc(-c3cnccn3)no2)c(Cl)c1,0,38,0,0,0,0
CN(CC(=O)Nc1cccc(F)c1)C(=O)CC1CC2CCC1C2 (stereo not drawn),0,36,0,0,0,0
CC(C)=CC(=O)OCc1cc([N+](=O)[O-])cc2c1OCOC2,-,0,0,-15.8,0,0
C[C@H](CO)N1C[C@H](C)[C@H](CN(C)Cc2ccccc2)Oc2ccc(NC(=O)Nc3ccc4c(c3)OCO4)cc2CC1=O,0,-,-,0,-,-
C[C@@H]1CCCCO[C@@H](CN(C)C(=O)CCCN(C)C)[C@H](C)CN([C@H](C)CO)C(=O)c2cc(NC(=O)Nc3ccccc3)ccc2O1,0,-,-,0,-,-
CC1CCN(C(=O)c2[nH]cnc2C(=O)NCC(=O)OC(C)(C)C)CC1,0,0,0,0,0,26.4
Cn1c(C(=O)Nc2ccc3c(c2)OCCO3)cc2sccc21,0,0,0,-32,0,0
COc1ccccc1-c1c(C(F)(F)F)oc2cc(OS(C)(=O)=O)ccc2c1=O,0,0,0,-26,0,0
O=C(Nc1ccccc1F)N1CCCCN2[C@H](CO)[C@H](c3ccc(C#Cc4cccnc4)cc3)[C@H]2C1,0,-,-,0,-,-
